Source: ChEMBL document CHEMBL4373637, “Synthesis of bicyclic 1,4-thiazepines as novel anti-Trypanosoma brucei brucei agents” (Medchemcomm, 2019)

How the values were obtained:
Caenorhabditis elegans = assay: Antiparasitic activity against Caenorhabditis elegans assessed as inhibition of parasite motility at 100 uM after 17.5 hrs by motility assay relative to control; assay type: functional
In short: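 About 80 synchronized L4 worms per well in K buffer with 0.015% BSA. Motility was first recorded for 30 min to set 100%. Compound was then added at 100 µM in 1% DMSO, and motility was tracked automatically for 17.5 h. Mean motility at the final time was compared with 1% DMSO control wells. Eight replicates.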

[1] = tested on: Trypanosoma brucei brucei; assay: Antitrypanosomal activity against Trypanosoma brucei brucei 427 assessed as parasite death at 30 uM after 24 hrs by PI-staining based flow cytometry analysis relative to control; assay type: functional
In short: (§1)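 Bloodstream-form T. b. brucei strain 427 grown in HMI-9 with 10% FBS at 37 °C and 5% CO2. Exponential-phase parasites were seeded at 5 x 10⁵/mL and given compound from DMSO stocks, alongside 1% DMSO and nifurtimox control wells. After 24 h, aliquots were diluted into PBS with 1% glucose (pH 7.4) and propidium iodide and counted by flow cytometry (ex 488 nm). Viability (%) = 100 × cells treated / cells in DMSO control.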

[2] = tested on: Trypanosoma brucei brucei; assay: Antitrypanosomal activity against Trypanosoma brucei brucei 427 assessed as parasite death at 5 uM after 24 hrs by PI-staining based flow cytometry analysis relative to control; assay type: functional; in short: as §1
[3] = tested on: Trypanosoma brucei brucei; assay: Antitrypanosomal activity against Trypanosoma brucei brucei 427 assessed as parasite death after 24 hrs by PI-staining based flow cytometry analysis; assay type: functional, organism-based; conditions: Trypanosoma brucei, 427, 24 h
In short: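 Bloodstream-form T. b. brucei 427, cell line 449, carrying a redox biosensor, grown in HMI-9 with 10% FBS at 37 °C and 5% CO2. Exponential-phase cells at 5 x 10^5/mL were exposed to compound for 24 h; the control was 1% DMSO. Cells were then diluted into PBS with 1% glucose (pH 7.4) and propidium iodide, and analysed by flow cytometry (ex 488 nm). Viability was expressed as % of DMSO-control cell number.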

[4] = tested on: Nippostrongylus brasiliensis; assay: Antiparasitic activity against Nippostrongylus brasiliensis L4 assessed as parasite death at 20 uM relative to control; assay type: functional
[5] = Selectivity index, ratio of EC50 for mouse J774 cells to EC50 for antitrypanosomal activity against Trypanosoma brucei brucei 427; assay type: toxicity; conditions: read-out: Ratio EC50
J774 = assay: Cytotoxicity against mouse J774 cells assessed as reduction in cell viability after 24 hrs by WST-1 assay; assay type: cell-based; conditions: J774, 24 h
In short: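 Mouse J774 macrophages grown in DMEM with 10% FCS at 37 °C and 5% CO2. Viability was read with WST-1 at 6 concentrations, in triplicate, and expressed relative to the DMSO-treated control.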

[6] = target: T1, Thioredoxin glutathione reductase (Echinococcus granulosus) (UniProt Q869D7); assay: Inhibition of wild type recombinant Echinococcus granulosus TGR at 50 uM preincubated for NADPH followed by compound addition and measured after 3 mins by spectrophotometric analysis relative to control
T1 sequence (whole entry): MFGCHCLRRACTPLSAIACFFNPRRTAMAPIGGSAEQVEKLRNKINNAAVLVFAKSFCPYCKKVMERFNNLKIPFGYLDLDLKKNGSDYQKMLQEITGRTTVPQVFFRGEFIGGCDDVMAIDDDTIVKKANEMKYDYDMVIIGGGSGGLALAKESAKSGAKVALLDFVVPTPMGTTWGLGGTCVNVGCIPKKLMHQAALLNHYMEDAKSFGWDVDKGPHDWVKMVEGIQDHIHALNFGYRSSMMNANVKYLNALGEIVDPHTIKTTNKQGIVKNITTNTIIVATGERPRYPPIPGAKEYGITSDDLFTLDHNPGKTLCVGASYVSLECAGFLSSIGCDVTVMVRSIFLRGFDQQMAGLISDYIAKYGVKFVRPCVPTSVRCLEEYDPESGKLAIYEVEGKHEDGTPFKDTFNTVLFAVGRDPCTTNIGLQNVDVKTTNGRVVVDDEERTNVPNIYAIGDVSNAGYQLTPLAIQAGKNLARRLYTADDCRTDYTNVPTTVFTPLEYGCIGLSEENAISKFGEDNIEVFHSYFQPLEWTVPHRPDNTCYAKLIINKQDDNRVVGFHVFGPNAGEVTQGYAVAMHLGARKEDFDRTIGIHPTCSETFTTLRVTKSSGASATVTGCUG
In short: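 Recombinant wild-type E. granulosus TGR (1 nM) in 50 mM phosphate, 1 mM EDTA, pH 7, with 100 µM NADPH. Enzyme was preincubated for 3 min with NADPH and inhibitor at 50 µM (from a 100 mM DMSO stock). The reaction was started with 5 mM DTNB, and TNB formation was followed at 412 nm for 3 min. Runs were in duplicate, with controls lacking enzyme and lacking inhibitor.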

Structure (SMILES) | inhibition at 100 µM (Caenorhabditis elegans) [%] | Activity [1] [%] | Activity [2] [%] | EC50 [3] [µM] | Activity [4] [%] | selectivity ratio [5] | EC50 (J774) [µM] | inhibition [6] [%]
CCOC(=O)C1=C(C(=O)OCC)C2CSC(CS1)N2Cc1ccc(F)cc1 (stereo not drawn) | 26 | 99.4 | 12.7 | 17.8 | 47.6 | 3.6 | 64.4 | 41
CCOC(=O)C1=C(C(=O)OCC)C2CSC(CS1)N2CCCC(=O)OCc1c(-c2ccccc2)no[n+]1[O-] (stereo not drawn) | 22 | 97.8 | 60.4 | 2.8 | – | > 71 | > 200 | 0
O=C(OCc1c(-c2ccccc2)no[n+]1[O-])C1=C(C(=O)OCc2c(-c3ccccc3)no[n+]2[O-])C2CSC(CS1)N2Cc1ccccc1 (stereo not drawn) | – | 23.3 | 12.2 | – | – | – | – | –
CCCSc1ccc2[nH]c(NC(=O)OC)nc2c1 [ALBENDAZOLE] | – | – | – | – | 100 | – | – | –
COC(=O)C1=C(C(=O)c2ccc(Cl)cc2)C2CSC(CS1)N2CCO (stereo not drawn) | 18 | 3.6 | 1.8 | – | 20.6 | – | – | 0
COC(=O)C1=C(C(=O)c2ccc(Cl)cc2)C2CSC(CS1)N2Cc1ccccc1 (stereo not drawn) | 51 | 57.5 | 3.4 | – | 20.5 | – | – | 0
CCOC(=O)C1=C(C(=O)OCC)C2CSC(CS1)N2Cc1ccccc1 (stereo not drawn) | 20 | 98.8 | 3.5 | 18.9 | 5.9 | 10 | 200 | 0
O=C(OCc1c(-c2ccccc2)no[n+]1[O-])C1=C(C(=O)c2ccc(Cl)cc2)C2CSC(CS1)N2Cc1ccccc1 (stereo not drawn) | – | 97.7 | 89.4 | 2.5 | – | 1.2 | 3.1 | 0
COC(=O)C1=C(C(=O)c2ccc(Cl)cc2)C2CSC(CS1)N2Cc1ccc(OC)cc1 (stereo not drawn) | 3 | 95.9 | 0 | 16.4 | 27.6 | 0.6 | 9.7 | 29
CC1CS(=O)(=O)CCN1/N=C/c1ccc([N+](=O)[O-])o1 (stereo not drawn) [NIFURTIMOX] | – | – | – | – | – | 10 | 150 | –
CCOC(=O)C1=C(C(=O)OCC)C2CSC(CS1)N2Cc1ccc(OC)cc1 (stereo not drawn) | 50 | 97.7 | 3 | 18 | 13.8 | > 11 | > 200 | 36
CCOC(=O)C1=C(C(=O)OCC)C2CSC(CS1)N2Cc1ccc(Cl)cc1 (stereo not drawn) | 37 | 97.3 | 2.4 | 8 | 17.1 | > 25 | > 200 | 0
